Experiment [1] relates to Staphylococcus epidermidis. As to the kind of experiment: Antimicrobial activity against Staphylococcus epidermidis MTCC 3615 assessed as zone of inhibition at 1 mg/disc after 24 hrs incubation by disc diffusion assay. It counts as functional. The essentials:
(§1)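 Inocula grown in Mueller Hinton broth for 24 h at 37 °C and swabbed onto Mueller Hinton agar. Discs carried 1 mg compound each and stood 30 min at room temperature before 24 h incubation at 37 °C. Solvent as negative control. Inhibition zones recorded in mm; experiment done twice.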

Experiment [2] has as its system Staphylococcus aureus. The experiment can be described thus: Antimicrobial activity against Staphylococcus aureus MTCC 96 assessed as zone of inhibition at 1 mg/disc after 24 hrs incubation by disc diffusion assay. Format: functional. Summed up:
as §1

In experiment [3] the test system is Staphylococcus aureus. As to the kind of experiment: Antimicrobial activity against methicillin-resistant Staphylococcus aureus assessed as zone of inhibition at 1 mg/disc after 24 hrs incubation by disc diffusion assay. Format: functional. Summed up:
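Inoculum grown in Mueller Hinton broth 24 h at 37°C, swabbed onto Mueller Hinton agar and dried 10 min. Discs loaded at 1 mg/disc, then 30 min at room temperature for diffusion. Plates incubated 24 h at 37°C. Solvent negative control; streptomycin positive control. Zone of inhibition read in mm; experiment done twice.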

The test system of experiment [4] is Micrococcus luteus. As to the kind of experiment: Antimicrobial activity against Micrococcus luteus MTCC 106 assessed as zone of inhibition at 1 mg/disc after 24 hrs incubation by disc diffusion assay. Format: functional. The essentials: as §1
Experiment [5] concerns Klebsiella aerogenes. As to the kind of experiment: Antimicrobial activity against Enterobacter aerogenes MTCC 111 assessed as zone of inhibition at 1 mg/disc after 24 hrs incubation by disc diffusion assay. It counts as functional. The essentials: as §1
Experiment [6] concerns Salmonella typhimurium. The experiment can be described thus: Antimicrobial activity against Salmonella typhimurium MTCC 1251 assessed as zone of inhibition at 1 mg/disc after 24 hrs incubation by disc diffusion assay. It counts as functional. As to conditions: for inhibition: Salmonella enterica subsp. enterica serovar Typhimurium. The essentials: as §1
The subject of experiment [7] is Klebsiella pneumoniae. The experiment can be described thus: Antimicrobial activity against Klebsiella pneumonia MTCC 109 assessed as zone of inhibition at 1 mg/disc after 24 hrs incubation by disc diffusion assay. It counts as functional. The essentials:
as §1

Experiment [8] deals with Proteus vulgaris. The experiment can be described thus: Antimicrobial activity against Proteus vulgaris MTCC 1771 assessed as zone of inhibition at 1 mg/disc after 24 hrs incubation by disc diffusion assay. Format: functional. Summed up: as §1
The subject of experiment [9] is Shigella flexneri. The experiment can be described thus: Antimicrobial activity against Shigella flexneri MTCC 1457 assessed as zone of inhibition at 1 mg/disc after 24 hrs incubation by disc diffusion assay. Format: functional. Summed up: as §1
The next experiment deals with Candida albicans. As to the kind of experiment: Antifungal activity against Candida albicans MTCC 227 assessed as zone of inhibition at 1 mg/disc after 48 hrs incubation by disc diffusion assay. It counts as functional. Summed up:
(§2)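 Disc diffusion on Mueller Hinton agar with swabbed cultures, 1 mg compound per disc. Discs stood 30 min at room temperature for diffusion, then plates incubated 48 h at 28 °C. Solvent as negative control. Yeast pre-grown in Sabouraud dextrose broth at 28 °C for 48-72 h; filamentous fungal spores came from SDA slants grown 10 days at 28 °C. Zone diameters in mm; run twice.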

The test system of another experiment is Malassezia pachydermatis. The experiment can be described thus: Antifungal activity against Malassezia pachydermatis assessed as zone of inhibition at 1 mg/disc after 48 hrs incubation by disc diffusion assay. Format: functional. The essentials:
as §2

In experiment [10] the test system is Staphylococcus aureus. The experiment can be described thus: Antimicrobial activity against Staphylococcus aureus MTCC 96 assessed as absence of visible growth after 48 to 72 hrs. It counts as functional.
Experiment [11] relates to Staphylococcus aureus. The experiment can be described thus: Antimicrobial activity against methicillin-resistant Staphylococcus aureus assessed as absence of visible growth after 48 to 72 hrs. Format: functional. Summed up:
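Broth two-fold serial dilution in 96-well plates, 1000 to 7.81 µg/mL, compound dissolved in DMSO (2%). Inoculum grown in Mueller Hinton broth 24 h at 37°C. Streptomycin positive control. 5 µl of tested broth plated on MHA; MIC is the lowest concentration inhibiting visible growth on agar.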

Experiment [12] concerns Micrococcus luteus. As to the kind of experiment: Antimicrobial activity against Micrococcus luteus MTCC 106 assessed as absence of visible growth after 48 to 72 hrs. It counts as functional.
Experiment [13] has as its system Klebsiella aerogenes. The experiment can be described thus: Antimicrobial activity against Enterobacter aerogenes MTCC 111 assessed as absence of visible growth after 48 to 72 hrs. Format: functional.
Experiment [14] deals with Salmonella typhimurium. The experiment can be described thus: Antimicrobial activity against Salmonella typhimurium MTCC 1251 assessed as absence of visible growth after 48 to 72 hrs. Format: functional, Salmonella enterica subsp. enterica serovar Typhimurium. As to conditions: Salmonella enterica.
In experiment [15] the test system is Proteus vulgaris. The experiment can be described thus: Antimicrobial activity against Proteus vulgaris MTCC 1771 assessed as absence of visible growth after 48 to 72 hrs. It counts as functional.
Experiment [16] concerns Shigella flexneri. As to the kind of experiment: Antimicrobial activity against Shigella flexneri MTCC 1457 assessed as absence of visible growth after 24 hrs.
In experiment [17] the test system is Klebsiella pneumoniae. The experiment can be described thus: Antimicrobial activity against Klebsiella pneumonia MTCC 109 assessed as absence of visible growth after 24 hrs.
Experiment [18] has as its system Staphylococcus epidermidis. The experiment can be described thus: Antimicrobial activity against Staphylococcus epidermidis MTCC 3615 assessed as absence of visible growth after 24 hrs.

≈ marks a conversion by molar mass, not a printed value. Calls of active or inactive are those of the source. The calls are words filed in the database; no cut-off is given here.

Consider `COc1ccc([C@H]2[C@@H]3CCCC=C3C(C#N)=C(N)C23C(=O)c2ccccc2C3=O)cc1` (relative stereo), for which the “inhibition zone (IZ)” value was determined as 12 mm in [1]; 11 mm in the experiment with Staphylococcus aureus [2]; 11 mm in the experiment with Micrococcus luteus [4]; 10 mm with Klebsiella aerogenes [5]; 10 mm in the experiment with Klebsiella pneumoniae [7]; 10 mm in the experiment on Malassezia pachydermatis. The inhibition result in the experiment with Staphylococcus aureus [3], with Salmonella typhimurium [6], in the experiment on Proteus vulgaris [8], with Shigella flexneri [9] and in the experiment with Candida albicans was “inactive” throughout.

As to `N#CC1=C(N)C2(C(=O)c3ccccc3C2=O)[C@@H](c2ccc(Cl)cc2)[C@@H]2CCCC=C12` (relative stereo), the “inhibition zone (IZ)” value in experiment [1] amounted to 8 mm; in the experiment on Staphylococcus aureus [2], 9 mm; in the experiment with Staphylococcus aureus [3], 13 mm; in the experiment on Klebsiella aerogenes [5] it was 13 mm; in the experiment on Salmonella typhimurium [6], 10 mm; in the experiment with Shigella flexneri [9], 8 mm. Besides, the inhibition entry in the experiment with Micrococcus luteus [4], with Klebsiella pneumoniae [7], in the experiment with Proteus vulgaris [8], with Candida albicans and in the experiment on Malassezia pachydermatis was “inactive” throughout.

As for `Cc1ccc([C@H]2[C@@H]3CCCC=C3C(C#N)=C(N)[C@]23C(=O)Nc2ccccc23)cc1`, the “inhibition zone (IZ)” value is listed as 12 mm in experiment [1]; 11 mm in the experiment on Staphylococcus aureus [2]; 9 mm with Staphylococcus aureus [3]; 8 mm in the experiment with Micrococcus luteus [4]; 13 mm in the experiment on Klebsiella aerogenes [5]; 9 mm in the experiment on Salmonella typhimurium [6]. Further, the “inhibition zone (IZ)” value with Klebsiella pneumoniae [7] turned out to be 10 mm; in the experiment on Proteus vulgaris [8] it was 12 mm; in the experiment on Shigella flexneri [9], 9 mm; in the experiment on Candida albicans, 8 mm; with Malassezia pachydermatis, 10 mm. In addition, the MIC in the experiment on Staphylococcus aureus [10] turned out to be 250 µg/mL (≈ 655 µM); in the experiment on Staphylococcus aureus [11] it was 1000 µg/mL (≈ 2620 µM); in the experiment with Micrococcus luteus [12], 1000 µg/mL (≈ 2620 µM); in the experiment with Klebsiella aerogenes [13], 250 µg/mL (≈ 655 µM); in the experiment with Salmonella typhimurium [14], 1000 µg/mL (≈ 2620 µM); in the experiment on Proteus vulgaris [15], 250 µg/mL (≈ 655 µM). For the same compound, the MIC came to 1000 µg/mL (≈ 2620 µM) in the experiment on Shigella flexneri [16], 500 µg/mL (≈ 1310 µM) in the experiment with Klebsiella pneumoniae [17] and 250 µg/mL (≈ 655 µM) in experiment [18].

As for `N#CC1=C(N)[C@]2(C(=O)Nc3ccccc32)[C@@H](c2ccccc2F)[C@@H]2CCCC=C12` (mixture of isomers), the “inhibition zone (IZ)” value in experiment [1] came out at 13 mm; in the experiment with Staphylococcus aureus [2] it was 17 mm; in the experiment on Staphylococcus aureus [3], 12 mm; in the experiment on Micrococcus luteus [4] it was 10 mm; in the experiment with Klebsiella aerogenes [5], 14 mm; in the experiment with Salmonella typhimurium [6], 11 mm. Also, the “inhibition zone (IZ)” value with Klebsiella pneumoniae [7] was 10 mm; with Proteus vulgaris [8], 8 mm; in the experiment with Shigella flexneri [9], 9 mm; with Candida albicans it was 10 mm. For the same compound, the inhibition entry in the experiment with Malassezia pachydermatis was “inactive”. The MIC in the experiment with Staphylococcus aureus [10] was found to be 125 µg/mL; with Staphylococcus aureus [11], 250 µg/mL; in the experiment with Micrococcus luteus [12] it was 250 µg/mL; with Klebsiella aerogenes [13], 250 µg/mL; in the experiment with Salmonella typhimurium [14], 250 µg/mL; in the experiment on Proteus vulgaris [15] it was 1000 µg/mL. For the same compound, the MIC in the experiment on Shigella flexneri [16] worked out at 1000 µg/mL; in the experiment on Klebsiella pneumoniae [17], 500 µg/mL; in experiment [18], 250 µg/mL.

`N#CC1=C(N)C2(C(=O)c3ccccc3C2=O)[C@@H](c2ccc(Br)cc2)[C@@H]2CCCC=C12` (relative stereo): the inhibition entry (in [1]; with Micrococcus luteus [4]; in the experiment with Klebsiella aerogenes [5]; in the experiment with Proteus vulgaris [8]; in the experiment with Shigella flexneri [9]; with Malassezia pachydermatis) was “inactive” in each case. The “inhibition zone (IZ)” value is given as 14 mm with Staphylococcus aureus [2]; 13 mm with Staphylococcus aureus [3]; 12 mm in the experiment with Salmonella typhimurium [6]; 10 mm in the experiment on Klebsiella pneumoniae [7]; 10 mm in the experiment on Candida albicans.

On to `CC(=O)N1CCN(c2ccc(OCC3COC(Cn4ccnc4)(c4ccc(Cl)cc4Cl)O3)cc2)CC1` (racemic) [KETOCONAZOLE], for which the “inhibition zone (IZ)” value in the experiment on Candida albicans came to 28 mm; with Malassezia pachydermatis, 26 mm.

As to `Cc1ccc([C@H]2[C@@H]3CCCC=C3C(C#N)=C(N)C23C(=O)CCCC3=O)cc1` (relative stereo), the inhibition entry (in experiment [1]; with Staphylococcus aureus [2]; with Staphylococcus aureus [3]; with Micrococcus luteus [4]; with Klebsiella aerogenes [5]; in the experiment with Salmonella typhimurium [6]) was “inactive” each time. Also, the inhibition result with Shigella flexneri [9], with Candida albicans and in the experiment with Malassezia pachydermatis was “inactive” each time. In addition, the “inhibition zone (IZ)” value came to 10 mm in the experiment on Klebsiella pneumoniae [7] and 9 mm in the experiment on Proteus vulgaris [8].

Regarding `COc1ccc([C@H]2[C@@H]3CCCC=C3C(C#N)=C(N)[C@]23C(=O)Nc2ccccc23)cc1`, the “inhibition zone (IZ)” value in [1] amounted to 9 mm; in the experiment on Staphylococcus aureus [2], 10 mm; with Staphylococcus aureus [3] it was 11 mm; in the experiment on Micrococcus luteus [4] it was 8 mm; with Klebsiella aerogenes [5], 10 mm; in the experiment on Salmonella typhimurium [6], 8 mm. Besides, the “inhibition zone (IZ)” value with Klebsiella pneumoniae [7] is listed as 9 mm; with Shigella flexneri [9], 8 mm; in the experiment on Candida albicans, 10 mm; in the experiment on Malassezia pachydermatis, 13 mm. Moreover, the inhibition entry with Proteus vulgaris [8] is “inactive”.

With `N#CC1=C(N)[C@]2(C(=O)Nc3ccccc32)[C@@H](c2ccccn2)[C@@H]2CCCC=C12`, the “inhibition zone (IZ)” value in experiment [1] is listed as 9 mm; with Klebsiella aerogenes [5] it was 8 mm; with Salmonella typhimurium [6] it was 11 mm; with Proteus vulgaris [8], 10 mm; with Candida albicans, 12 mm; in the experiment on Malassezia pachydermatis, 11 mm. The inhibition entry with Staphylococcus aureus [2], in the experiment with Staphylococcus aureus [3], with Micrococcus luteus [4], in the experiment with Klebsiella pneumoniae [7] and in the experiment with Shigella flexneri [9] was “inactive” throughout.

In the case of `N#CC1=C(N)[C@]2(C(=O)Nc3ccccc32)[C@@H](c2ccoc2)[C@@H]2CCCC=C12`, the inhibition entry (in experiment [1]; with Staphylococcus aureus [2]; with Klebsiella aerogenes [5]; in the experiment with Salmonella typhimurium [6]; in the experiment with Klebsiella pneumoniae [7]; in the experiment with Proteus vulgaris [8]) was “inactive” each time. In addition, the inhibition result in the experiment on Shigella flexneri [9], with Candida albicans and in the experiment with Malassezia pachydermatis was “inactive” throughout. In addition, the “inhibition zone (IZ)” value in the experiment on Staphylococcus aureus [3] came out at 10 mm; in the experiment on Micrococcus luteus [4], 8 mm.

In the case of `COc1ccc([C@H]2[C@@H]3CCC=C3C(C#N)=C(N)C23C(=O)c2ccccc2C3=O)cc1` (relative stereo), the inhibition result (in experiment [1]; in the experiment on Staphylococcus aureus [2]; in the experiment with Klebsiella aerogenes [5]; with Salmonella typhimurium [6]; in the experiment on Proteus vulgaris [8]; in the experiment on Shigella flexneri [9]) was “inactive” each time. In addition, the inhibition result with Candida albicans and in the experiment on Malassezia pachydermatis was “inactive” throughout. For the same compound, the “inhibition zone (IZ)” value with Staphylococcus aureus [3] was determined as 10 mm; with Micrococcus luteus [4] it was 8 mm; in the experiment with Klebsiella pneumoniae [7], 11 mm.
